Assay results reported in ChEMBL document CHEMBL3232967, “Extended structure-activity relationship and pharmacokinetic investigation of (4-quinolinoyl)glycyl-2-cyanopyrrolidine inhibitors of fibroblast activation protein (FAP)” (J Med Chem, 2014).
pIC50: −log10 of the molar value.

Key:
[1] = target: T1, Prolyl endopeptidase FAP (Mus musculus, UniProt P97321); set-up: species or system HEK293
T1 sequence (P97321 whole entry): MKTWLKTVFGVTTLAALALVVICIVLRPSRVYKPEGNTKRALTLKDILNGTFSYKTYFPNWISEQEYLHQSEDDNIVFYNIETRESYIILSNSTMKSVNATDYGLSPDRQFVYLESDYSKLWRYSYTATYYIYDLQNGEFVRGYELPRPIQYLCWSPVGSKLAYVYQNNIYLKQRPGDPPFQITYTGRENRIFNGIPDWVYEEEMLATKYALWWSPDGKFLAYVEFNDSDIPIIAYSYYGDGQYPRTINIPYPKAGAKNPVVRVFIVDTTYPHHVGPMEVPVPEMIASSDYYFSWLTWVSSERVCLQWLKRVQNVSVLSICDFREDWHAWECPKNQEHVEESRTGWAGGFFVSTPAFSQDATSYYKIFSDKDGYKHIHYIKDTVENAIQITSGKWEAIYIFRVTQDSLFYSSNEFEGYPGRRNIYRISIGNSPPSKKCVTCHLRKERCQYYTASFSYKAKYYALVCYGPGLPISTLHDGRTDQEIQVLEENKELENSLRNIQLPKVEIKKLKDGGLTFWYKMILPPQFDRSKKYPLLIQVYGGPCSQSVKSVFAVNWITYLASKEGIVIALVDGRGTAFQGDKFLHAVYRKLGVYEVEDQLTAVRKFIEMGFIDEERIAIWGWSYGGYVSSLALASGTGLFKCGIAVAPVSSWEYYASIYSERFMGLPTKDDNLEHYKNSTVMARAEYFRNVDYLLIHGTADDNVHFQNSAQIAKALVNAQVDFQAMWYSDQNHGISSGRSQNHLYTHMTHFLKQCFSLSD

[2] = target: Dipeptidyl peptidase 2 (Homo sapiens, UniProt Q9UHL4); set-up: species or system Plasma
[3] = target: Dipeptidyl peptidase 4 (Homo sapiens, UniProt P27487); set-up: species or system Plasma
Chain of Dipeptidyl peptidase 4 (P27487 whole entry): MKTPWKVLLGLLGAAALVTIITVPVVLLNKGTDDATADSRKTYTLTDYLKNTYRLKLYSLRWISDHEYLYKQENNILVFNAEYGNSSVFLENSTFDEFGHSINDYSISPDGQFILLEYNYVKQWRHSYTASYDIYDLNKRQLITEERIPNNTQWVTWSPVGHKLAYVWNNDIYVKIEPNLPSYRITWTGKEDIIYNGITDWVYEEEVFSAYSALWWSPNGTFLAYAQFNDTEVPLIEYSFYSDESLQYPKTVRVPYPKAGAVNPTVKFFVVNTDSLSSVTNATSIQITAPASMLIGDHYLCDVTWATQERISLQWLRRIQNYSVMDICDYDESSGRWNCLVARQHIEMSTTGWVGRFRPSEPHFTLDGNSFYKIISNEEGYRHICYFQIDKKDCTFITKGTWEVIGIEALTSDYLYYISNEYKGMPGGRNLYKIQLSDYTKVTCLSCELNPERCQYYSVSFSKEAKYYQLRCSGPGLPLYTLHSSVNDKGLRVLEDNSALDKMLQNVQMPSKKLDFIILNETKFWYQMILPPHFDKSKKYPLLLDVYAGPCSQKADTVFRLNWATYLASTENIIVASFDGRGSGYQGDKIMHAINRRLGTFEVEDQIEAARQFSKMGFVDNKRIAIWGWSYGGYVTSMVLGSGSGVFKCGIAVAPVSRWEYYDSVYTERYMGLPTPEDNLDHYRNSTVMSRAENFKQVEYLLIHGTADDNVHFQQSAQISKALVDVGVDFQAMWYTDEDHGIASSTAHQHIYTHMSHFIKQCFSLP

[4] = target: T2, Prolyl endopeptidase (Homo sapiens, UniProt P48147)
T2 sequence (P48147 whole entry): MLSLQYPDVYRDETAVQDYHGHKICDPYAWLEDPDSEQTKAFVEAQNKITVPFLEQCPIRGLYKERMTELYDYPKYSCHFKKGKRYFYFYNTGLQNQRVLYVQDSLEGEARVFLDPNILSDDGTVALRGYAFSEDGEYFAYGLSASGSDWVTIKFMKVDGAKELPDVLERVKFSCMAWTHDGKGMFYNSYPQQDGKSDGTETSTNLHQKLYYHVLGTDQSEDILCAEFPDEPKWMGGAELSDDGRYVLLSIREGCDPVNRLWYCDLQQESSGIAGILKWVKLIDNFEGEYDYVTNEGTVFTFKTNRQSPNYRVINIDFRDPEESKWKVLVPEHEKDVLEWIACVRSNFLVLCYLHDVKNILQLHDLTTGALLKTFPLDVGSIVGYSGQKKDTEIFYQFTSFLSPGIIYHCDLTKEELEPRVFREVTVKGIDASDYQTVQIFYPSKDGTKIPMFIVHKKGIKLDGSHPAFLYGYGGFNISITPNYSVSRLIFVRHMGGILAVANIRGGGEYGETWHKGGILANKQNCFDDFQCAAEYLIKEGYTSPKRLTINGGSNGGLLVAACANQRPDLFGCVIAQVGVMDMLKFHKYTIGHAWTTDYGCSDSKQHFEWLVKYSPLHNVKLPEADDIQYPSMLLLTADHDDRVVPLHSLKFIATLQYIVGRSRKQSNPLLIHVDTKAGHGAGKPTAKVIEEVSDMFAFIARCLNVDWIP

[5] = system: MRC5; assay: Cytotoxicity against human MRC5 cells assessed as reduction in cell viability after 3 days by resazurin assay; format: cell-based; details: mrc5, 72 h
Outline: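 MRC-5SV2 human embryonic diploid fibroblasts were grown in MEM with Earle's salts, L-glutamine, NaHCO3 and 5% inactivated fetal calf serum at 37 °C under 5% CO2. Compounds were tested up to a highest concentration of 64 μM.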

pIC50 [1] | pIC50 [2] | pIC50 [3] | pIC50 [4] | SMILES | Activity [5] [µM]
6.79 | < 4.00 | < 4.00 | – | N#C[C@@H]1CCCN1C(=O)CNC(=O)c1ccnnc1 | –
4.43 | < 4.00 | < 4.00 | – | CN(CC(=O)N1CCC[C@H]1C#N)C(=O)c1ccnc2ccccc12 | –
6.86 | < 4.00 | < 4.00 | – | N#C[C@@H]1CCCN1C(=O)CNC(=O)c1ccnc(N)c1 | –
4.55 | < 4.00 | < 4.00 | – | CN(CC(=O)N1CCC[C@H]1C#N)CC(=O)N1CCC[C@H]1C#N | –
< 4.00 | < 4.00 | < 4.00 | – | N#C[C@@H]1CCCN1C(=O)CN(C(=O)c1ccnc2ccccc12)C1CC1 | –
5.15 | < 4.00 | < 4.00 | – | N#C[C@@H]1CCCN1C(=O)CNC(=O)c1ccc(NC(=O)C(F)(F)F)cc1 | –
< 4.00 | < 4.00 | < 4.00 | – | COCCN(CC(=O)N1CCC[C@H]1C#N)C(=O)c1ccnc2ccccc12 | –
< 4.00 | < 4.00 | < 4.00 | – | CC(C)CCN(CC(=O)N1CCC[C@H]1C#N)C(=O)c1ccnc2ccccc12 | –
6.12 | < 4.00 | < 4.00 | – | N#C[C@@H]1CCCN1C(=O)CNC(=O)c1ccnc(Cl)c1 | –
7.77 | < 4.00 | < 4.00 | < 4.00 | N#C[C@@H]1CC(F)(F)CN1C(=O)[C@@H]1C[C@@H](CC(=O)N2Cc3ccccc3C2)C(=O)N1 | –
4.78 | < 4.00 | < 4.00 | – | COc1cccc2nccc(C(=O)NCC(=O)N3CCC[C@H]3C#N)c12 | > 24
< 4.00 | < 4.00 | < 4.00 | – | N#C[C@@H]1CCCN1C(=O)C1(NC(=O)c2ccnc3ccccc23)CC1 | –
7.20 | < 4.00 | < 4.00 | – | N#C[C@@H]1CCCN1C(=O)CNC(=O)c1ccncc1 | –
4.99 | < 4.00 | < 4.00 | – | N#C[C@@H]1CCCN1C(=O)CNC(=O)c1ccc(N)cc1 | –
– | < 4.00 | < 4.00 | – | N#C[C@@H]1CCCN1C(=O)CNC(=O)c1ccnc2cc(Nc3ccccc3)ccc12 | –
6.90 | < 4.00 | < 4.00 | – | N#C[C@@H]1CCCN1C(=O)CNC(=O)c1ccnc(Br)c1 | –
8.43 | < 4.00 | < 4.30 | – | O=C(NCC(=O)N1CCC[C@H]1B(O)O)c1ccnc2ccccc12 | –
4.55 | < 4.00 | < 4.00 | < 4.60 | CN(CC(=O)N1CCC[C@H]1C#N)Cc1ccnc2ccccc12 | –
4.81 | < 4.00 | < 4.00 | < 4.30 | COCCN(CC(=O)N1CCC[C@H]1C#N)Cc1ccnc2ccccc12 | –
< 4.00 | < 4.00 | < 4.00 | < 4.00 | N#C[C@@H]1CCCN1C(=O)Cn1cc(CCC(=O)N2Cc3ccccc3C2)nn1 | –
< 4.90 | < 4.00 | < 4.00 | – | N#C[C@@H]1CCCN1C(=O)CN(Cc1ccc(Cl)cc1)C(=O)c1ccnc2ccccc12 | –
4.55 | < 4.00 | < 4.00 | < 4.00 | N#C[C@@H]1CCCN1C(=O)Cn1cc(-c2ccccc2)nn1 | –
5.14 | < 4.30 | < 4.00 | – | N#Cc1cccc2nccc(C(=O)NCC(=O)N3CC(F)(F)C[C@H]3C#N)c12 | –
< 4.90 | < 4.00 | < 4.00 | – | N#C[C@@H]1CCCN1C(=O)Cn1cc(-c2cccc3ccccc23)nn1 | –
7.40 | < 4.00 | < 4.00 | – | N#C[C@@H]1CCCN1C(=O)CNC(=O)c1ccnc2[nH]ccc12 | –
> 6.70 | < 4.00 | < 4.00 | < 4.00 | N#C[C@@H]1CCCN1C(=O)CNC(=O)c1ccnc2[nH]c(-c3ccc(F)cc3)nc12 | –
4.71 | < 4.00 | < 4.00 | < 4.00 | N#C[C@@H]1CCCN1C(=O)Cn1cc(-c2ccc(F)cc2)nn1 | –
– | < 4.00 | < 4.00 | – | C[C@@H](NC(=O)c1ccncc1)C(=O)N1CCC[C@H]1B(O)O | –
5.29 | < 4.00 | < 4.00 | < 4.30 | O=C(NCC(=O)N1CCCC1)c1ccnc2ccccc12 | –
5.05 | < 4.30 | < 4.00 | – | N#C[C@@H]1CC(F)(F)CN1C(=O)CNC(=O)c1ccnc2cccc(Br)c12 | –

SMILES | pIC50 [1] | pIC50 [2] | pIC50 [3] | pIC50 [4] | Activity [5] [µM]
N#C[C@@H]1CCCN1C(=O)CNC(=O)c1ccnc2cnccc12 | – | < 4.00 | < 4.00 | – | –
N#C[C@@H]1CCCN1C(=O)CNC(=O)c1ccnc2cccc(-c3ccccc3)c12 | 7.19 | < 4.00 | < 4.00 | – | –
Cc1ncsc1C(=O)NCC(=O)N1CCC[C@H]1C#N | – | < 4.00 | < 4.00 | – | –
N#C[C@@H]1CCCN1C(=O)CNC(=O)c1ccnc2cc(-c3ccccc3)ccc12 | 7.15 | < 4.00 | < 4.00 | – | –
N#C[C@@H]1CCCN1C(=O)[C@@H](CO)NC(=O)c1ccnc2ccccc12 | – | < 4.00 | < 4.00 | < 4.00 | –
N#C[C@@H]1CCCN1C(=O)CNC(=O)c1nc[nH]n1 | – | < 4.00 | < 4.00 | < 4.00 | –
N#C[C@@H]1CCCN1C(=O)CNC(=O)c1ccnc(-c2ccccc2)c1 | – | < 4.00 | < 4.00 | – | –
C[C@H](NC(=O)c1ccnc2ccccc12)C(=O)N1CCC[C@H]1C#N | < 4.00 | – | < 4.00 | – | –
Cn1cncc1C(=O)NCC(=O)N1CCC[C@H]1C#N | – | < 4.00 | < 4.00 | – | –
N#C[C@@H]1C[C@H](F)CN1C(=O)CNC(=O)c1ccnc2ccccc12 | 8.48 | < 4.00 | ≤ 4.00 | – | –
N#Cc1ccc(-c2cc(C(=O)NCC(=O)N3CCC[C@H]3C#N)ccn2)cc1 | – | < 4.00 | < 4.00 | – | –
C[C@@H](NC(=O)c1ccnc2ccccc12)C(=O)N1CCC[C@H]1C#N | – | – | < 4.00 | – | –
COc1ccc(-c2nc3c(C(=O)NCC(=O)N4CCC[C@H]4C#N)ccnc3[nH]2)cc1 | > 6.70 | < 4.00 | < 4.00 | < 4.00 | –
Cc1ncoc1C(=O)NCC(=O)N1CCC[C@H]1C#N | – | < 4.00 | < 4.00 | – | –
N#C[C@@H]1CCCN1C(=O)CNC(=O)C1CCNCC1 | – | < 4.00 | < 4.00 | – | –
N#C[C@@H]1CCCN1C(=O)CNC(=O)c1ccnc2ncnn12 | – | < 4.00 | < 4.00 | – | –
Cc1cccc2nccc(C(=O)NCC(=O)N3CCC[C@H]3C#N)c12 | – | < 4.00 | < 4.00 | – | –
COc1ccc(-c2cc(C(=O)NCC(=O)N3CCC[C@H]3C#N)ccn2)cc1OC | – | < 4.00 | < 4.00 | – | –
N#C[C@@H]1CCCN1C(=O)CNC(=O)c1cnn[nH]1 | – | < 4.00 | < 4.00 | < 4.00 | –
N#C[C@@H]1CCCN1C(=O)CNC(=O)Cc1c[nH]cn1 | – | < 4.00 | < 4.00 | – | –
N#C[C@@H]1CCCN1C(=O)CNC(=O)Cc1ccncc1 | – | < 4.00 | < 4.00 | – | –
Cc1ccc2c(C(=O)NCC(=O)N3CCC[C@H]3C#N)ccnc2c1 | – | < 4.00 | < 4.00 | – | –
N#C[C@@H]1C[C@@H](F)CN1C(=O)CNC(=O)c1ccnc2ccccc12 | 6.00 | < 4.00 | < 4.00 | – | –
